This passage reports GI50 and RatioGI50 results from ChEMBL document CHEMBL1240425, “Design and synthesis of chloroquine analogs with anti-breast cancer property” (Eur J Med Chem, 2010).

Each structure is given as a SMILES string.

Data set [1] is described as follows: Antiproliferative activity against human MCF10A cells after 48 hrs by SRB assay. Type of data set: cell-based, MCF-10A. The procedure, abridged:
(§1)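 Cells (5000–10,000/well) preincubated 24 h at 37 °C, 5% CO2; MCF10A kept in mammary epithelial basal medium with MEGM supplements. Seven concentrations from 2–10-fold serial dilutions, with ≤0.1% DMSO vehicle control, were given for 48 h. Cells were TCA-fixed (10% final), then stained with 0.4% SRB. Dye was solubilized in 10 mM Tris base and read at 515–564 nm. GI50 came from variable-slope sigmoidal fits, triplicates, ≥2 experiments.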

Data set [2] deals with MDA-MB-231. Description: Antiproliferative activity against human p53, pRB mutant and estrogen receptor deficient MDA-MB-231 cells after 48 hrs by SRB assay. As to conditions: MDA-MB-231, 48 h. Type of data set: functional. The procedure, abridged:
as §1

Data set [3] relates to MCF7. Description: Antiproliferative activity against human p53+/- MCF7 cells after 48 hrs by SRB assay. It is filed as functional. As to conditions: MCF7, 48 h. The procedure, abridged: as §1
The subject of data set [4] is MDA-MB-231. Description: Ratio of compound GI50 to cisplatin GI50 for human p53, pRB mutant and estrogen receptor deficient MDA-MB-231 cells after 48 hrs by SRB assay. It is filed as functional.
For data set [5], the system named is MCF7. Description: Ratio of GI50 for human MCF10A cells to GI50 for human p53+/- MCF7 cells.
Data set [6] concerns MDA-MB-231. As to the kind of experiment: Ratio of GI50 for human MCF10A cells to GI50 for human p53, pRB mutant and estrogen receptor deficient MDA-MB-231 cells.
The subject of data set [7] is MCF7. Description: Ratio of compound GI50 to cisplatin GI50 for human p53+/- MCF7 cells after 48 hrs by SRB assay. Type of data set: functional.

Consider `Clc1ccc2c(NCCCN3CCCC3)ccnc2c1`, for which, in data set [1], the GI50 at 48 h amounted to 45.8 µM. Further, the concentration for 50% growth inhibition (GI50) was found to be 29.8 µM in data set [2] and 21.4 µM in data set [3].
In the same order, the values of `Clc1ccc2c(NCCCN3CCOCC3)ccnc2c1` are 86.5 µM, 40.2 µM and 17.2 µM.
For `CN1CCN(CCCNc2ccnc3cc(Cl)ccc23)CC1` the same measures were 16.7 µM, 19.1 µM and 17.1 µM.
In data set [1], `Clc1ccc2c(NCCCN3CCN(c4ccccc4)CC3)ccnc2c1` had a concentration for 50% growth inhibition (GI50) at 48 h of 12.6 µM. For the same molecule, the GI50 in data set [2] worked out at 15.9 µM; in data set [3] it was 12.8 µM.
Molecule `Clc1ccc2c(NCCCN3CCN(c4ccnc5cc(Cl)ccc45)CC3)ccnc2c1` returned a GI50 at 48 h in data set [1] of 8.72 µM. Moreover, the GI50 in data set [2] is 7.52 µM; in data set [3] it was 5.42 µM.
`FC(F)(F)c1ccc2c(N3CCN(CCCNc4ccnc5cc(Cl)ccc45)CC3)ccnc2c1`: the RatioGI50 in data set [4] came to 3.7; in data set [5], 2.58; in data set [6], 2.03; in data set [7], 5.16. This molecule also displayed a 50% growth inhibitory concentration (GI50) at 48 h in data set [1] of 12.9 µM. For the same molecule, the values for the 50% growth inhibitory concentration (GI50) in data set [2] and in data set [3] were 6.33 µM and 4.99 µM, respectively.
Take `O=C1C(=O)N(CCCNc2ccnc3cc(Cl)ccc23)c2ccccc21`: in data set [1], it took 35.9 µM to inhibit growth by half (GI50 at 48 h). The GI50 was 47.6 µM in data set [2] and 23.5 µM in data set [3].
The molecule `O=C1C(=O)N(CCCNc2ccnc3cc(Cl)ccc23)c2cccc(Cl)c21` returned a GI50 at 48 h in data set [1] of 84.8 µM. For the same molecule, the GI50 was found to be 55.6 µM in data set [2] and 46.7 µM in data set [3].
For `O=C1C(=O)N(CCCNc2ccnc3cc(Cl)ccc23)c2cccc(Br)c21` the same measures were 20.8 µM, 16.8 µM and 6.57 µM.
In the same order, the values of `O=C1C(=O)N(CCCNc2ccnc3cc(Cl)ccc23)c2cc(Cl)ccc21` are 6.88 µM, 15.8 µM and 7.36 µM.
For `O=C1C(=O)N(CCCNc2ccnc3cc(Cl)ccc23)c2cc(Br)ccc21` the same measures were 19.9 µM, 35 µM and 16.6 µM.
Regarding `FC(F)(F)c1ccc2c(NCCCN3CCCC3)ccnc2c1`, in data set [1], the GI50 at 48 h came out at 58.6 µM. The GI50 turned out to be 70.4 µM in data set [2] and 36.8 µM in data set [3].
Consider `FC(F)(F)c1ccc2c(NCCCN3CCCCC3)ccnc2c1`, for which the GI50 at 48 h in data set [1] was 48.8 µM. The results for the GI50 in data set [2] and in data set [3] were 38.6 µM and 32.6 µM, respectively.
In turn, `FC(F)(F)c1ccc2c(NCCCN3CCOCC3)ccnc2c1` came in with a GI50 at 48 h in data set [1] of 26.5 µM. In addition, the concentration for 50% growth inhibition (GI50) in data set [2] turned out to be 79.8 µM; in data set [3], 38.8 µM.
For `CN1CCN(CCCNc2ccnc3cc(C(F)(F)F)ccc23)CC1` the same measures were 51.7 µM, 43.3 µM and 30.8 µM.
In the same order, the values of `FC(F)(F)c1ccc2c(NCCCN3CCN(c4ccccc4)CC3)ccnc2c1` are 19.8 µM, 9.9 µM and 8.75 µM.
For `FC(F)(F)c1ccc2c(NCCCN3CCN(c4ccnc5cc(Cl)ccc45)CC3)ccnc2c1`, the GI50 at 48 h in data set [1] is 8.84 µM. Also, the GI50 in data set [2] came to 4.31 µM; in data set [3] it was 4.6 µM. Moreover, the results for the RatioGI50 in data set [5] and in data set [6] were 1.92 and 2.05, respectively.
In data set [1], `FC(F)(F)c1ccc2c(NCCCN3CCN(c4ccnc5cc(C(F)(F)F)ccc45)CC3)ccnc2c1` came in with a GI50 at 48 h of 30 µM. Also, the 50% growth inhibitory concentration (GI50) in data set [2] was 25.7 µM; in data set [3], 17.2 µM.
For `O=C1C(=O)N(CCCNc2ccnc3cc(C(F)(F)F)ccc23)c2ccccc21` the same measures were 46.8 µM, 54.1 µM and 45.3 µM.
In the same order, the values of `O=C1C(=O)N(CCCNc2ccnc3cc(C(F)(F)F)ccc23)c2cccc(Cl)c21` are 20.2 µM, 50.2 µM and 18.8 µM.
For `O=C1C(=O)N(CCCNc2ccnc3cc(C(F)(F)F)ccc23)c2cccc(Br)c21` the same measures were 33.7 µM, 49.4 µM and 34.4 µM.
Regarding `O=C1C(=O)N(CCCNc2ccnc3cc(C(F)(F)F)ccc23)c2cc(Cl)ccc21`, the GI50 at 48 h in data set [1] came to 25.2 µM. Besides, the results for the GI50 in data set [2] and in data set [3] were 17.4 µM and 14.3 µM, respectively.
Take `O=C1C(=O)N(CCCNc2ccnc3cc(C(F)(F)F)ccc23)c2cc(Br)ccc21`: the GI50 at 48 h in data set [1] amounted to 14.6 µM. Also, the GI50 in data set [2] amounted to 18.9 µM; in data set [3], 7.98 µM.
In the same order, the values of `CCN(CC)CCCNc1ccnc2cc(Cl)ccc12` are 65.3 µM, 27.8 µM and 17.9 µM.
In the same order, the values of `Clc1ccc2c(NCCCN3CCCCC3)ccnc2c1` are 47.8 µM, 38 µM and 17.7 µM.
For `CCN(CC)CCCNc1ccnc2cc(C(F)(F)F)ccc12` the same measures were 45.8 µM, 57.1 µM and 20.6 µM.
For `CCN(CC)CCCC(C)Nc1ccnc2cc(Cl)ccc12` (stereo not given) [CHLOROQUINE], growth in data set [1] was halved (GI50 at 48 h) at 81.3 µM.
